KCNK3 inh – human KCNK3 channel inhibitors, primary screen, CHO cells, FluxOR thallium flux, B-score; FluxOR fluorescence; active compounds read low; B-score at 10 µM; 340,000 compounds, 0.84% hits;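 active means B-score under library mean minus 4 SD, starting fluorescence ratio at most library mean plus 5 SD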;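 further: more negative B-score means stronger inhibition of thallium flux through KCNK3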
KCNK9 inh – KCNK9 potassium channel inhibitors, primary screen, HEK293 cells, thallium flux. FluxOR thallium flux fluorescence; active compounds read low. Potassium channel subfamily K member 9 (Homo sapiens), Q9NPC2. 310,000 compounds, 1.2% hits. B-score at 10 µM;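 active means ratio B-score over 3 SD below the library mean, with starting fluorescence within 5 SD of its mean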;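 further: negative B-score means less thallium flux so channel inhibition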
Target sequence (Q9NPC2 whole entry, looked up): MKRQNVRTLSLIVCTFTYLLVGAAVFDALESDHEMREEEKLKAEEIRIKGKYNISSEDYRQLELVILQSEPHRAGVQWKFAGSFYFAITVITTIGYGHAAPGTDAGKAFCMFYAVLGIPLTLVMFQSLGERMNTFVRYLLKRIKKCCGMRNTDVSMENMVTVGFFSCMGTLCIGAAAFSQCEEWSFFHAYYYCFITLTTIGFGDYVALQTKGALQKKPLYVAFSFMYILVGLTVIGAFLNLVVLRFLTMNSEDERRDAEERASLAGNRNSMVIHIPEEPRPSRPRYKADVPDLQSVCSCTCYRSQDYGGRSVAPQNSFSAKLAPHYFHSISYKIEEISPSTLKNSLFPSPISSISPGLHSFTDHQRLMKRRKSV
KCNQ1 pot – potentiators or activators of KCNQ1 channel, primary screen, cell-based, thallium flux, high-throughput | Potassium voltage-gated channel subfamily KQT member 1 (Homo sapiens), P51787 | CHO-K1 KCNQ1, thallium flux FluxOR fluorescence; active compounds read high | B-score at 10 µM | 310,000 compounds, 0.35% hits;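 active means fluorescence ratio B-score, a plate-corrected score, at least three library SD, with initial intensity B-score within 5 SD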
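System: Stable KCNQ1 CHO-K1 line | Incubation: 90 min dye loading and 20 min compound exposure, both at room temperature | Measure: Ratio B score | Medium: Assay buffer for compound exposure, DMSO matched across wells | Compound dosing: Single-concentration screen | Probe or stimulus: K+/Tl+ depolarizing stimulus | Measured by: Kinetic FluxOR fluorescence, 10 s baseline plus 110 s post-stimulus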
Cl transport mod – KCC2 cotransporter modulators, thallium flux, primary screen, cell-based, HEK293 KCC2, FluoZin-2 fluorescence, MLSMR. 190,000 compounds, 2.2% hits. B-score of Tl+ flux slope (higher = more flux/activation; lower = inhibition) at 10 µM. Solute carrier family 12 member 5 (Homo sapiens), Q9H2X9. KCC2 cells, thallium flux FluoZin-2 fluorescence;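 active means thallium flux slope and its plate-corrected score both differing from the plate sample mean at a set confidence after two filtering rounds, in either direction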;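 further: slope of fluorescence scaled to starting intensity during 10 to 20 s after thallium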
KCNQ1 block – inhibitors of human KCNQ1 channel, primary screen, cell-based, thallium flux, high-throughput; Potassium voltage-gated channel subfamily KQT member 1 (Homo sapiens), P51787; CHO-K1 KCNQ1, FluxOR thallium flux fluorescence; active compounds read high; B-score at 10 µM; 310,000 compounds, 1.3% hits; AID 2642, 2010;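 active means compounds whose thallium flux B-score, printed positive for inhibition, exceeds three library SD while starting fluorescence stays within three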;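 further: channel opened by potassium depolarization with thallium stimulus after 20 min compound exposure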
hERG rescue – hERG rescue from dofetilide block, primary screen, cell-based, CHO-hERG, FluxOR thallium flux, dofetilide IC70. 310,000 compounds, 0.51% hits. activation (rescue from dofetilide block), less the hit threshold, % at 10 µM. dofetilide IC70 present. Voltage-gated inwardly rectifying potassium channel KCNH2 (Homo sapiens), Q12809;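 active means activation above the mean of controls blocked by dofetilide plus 5 SD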;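 further: thallium influx through hERG after potassium depolarization seen as dye fluorescence rise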
KCNK9 block conf – KCNK9 potassium channel inhibitors, confirmation, HEK293 cells, thallium flux, duplicate | FluxOR thallium flux fluorescence | 4,900 compounds, 43% hits | inhibition, % at 10 µM | shares compounds with KCNK9 inh;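 active means thallium signal inhibited by more than 5 SD of the compound-free buffer control wells, on both duplicate plates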;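 further: 0% = assay buffer control wells without compound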
Kir21 sel – mouse Kir2.1 channel inhibition, confirmation, selectivity assay for KCNK9 modulator project, cell-based, HEK293, thallium flux; shares compounds with KCNK9 inh; Kir2.1 cells, FluxOR thallium flux fluorescence; inhibition, % at 10 µM; 4,900 compounds, 4% hits; AID 492993, 2010;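 active means thallium signal drop more than 5 SD beyond the mean of the no-compound control wells, seen in both duplicate plates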;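 further: signal is fluorescence rise after thallium addition divided by baseline fluorescence; plate controls were assay buffer only for no effect and full block by chlorpromazine control for full effect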
HEK293 Tl ctr – thallium flux in non-induced HEK293 cells, confirmation, counter-screen for KCNK9 inhibitor project, cell-based, second counter screen, non-induced KCNK9-HEK293. shares compounds with KCNK9 inh. FluxOR thallium flux. inhibition, % at 10 µM. 4,900 compounds, 40% hits. AID 492997, 2010;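 active means thallium signal drop beyond 5 SD of the untreated control mean, on both duplicate plates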;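 further: plate controls were buffer only IC0 wells for no effect and SID17386958 at its maximal inhibitory level for full effect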
An asterisk follows results filed as active; i = inactive; . = no result shown. The list is not random: actives were taken first. Their share in the collection is about 4.1%.

SMILES	KCNK3 inh	KCNK9 inh	KCNQ1 pot	Cl transport mod	KCNQ1 block	hERG rescue	KCNK9 block conf	Kir21 sel	HEK293 Tl ctr
CC(=O)c1ccc(S(=O)(=O)Nc2cc3c(cc2C(C)=O)OCO3)cc1	i	i	i	2	i	-5	.	.	.
O=C(CN1CCN(Cc2ccc(F)cc2)CC1)NCc1ccccc1	i	i	i	.	i	-4	.	.	.
CCC1CN(C(=O)N2CCC(C(=O)Nc3ccccc3OC)CC2)c2ccccc2O1 (stereo not drawn)	i	i	i	.	i	-28	.	.	.
C[C@@H](NCCc1ccc(O)cc1)[C@@H](O)c1ccc(O)cc1	i	i	i	.	i	-2	.	.	.
CCCn1c(=N)n(CC(O)COc2ccc(C)cc2)c2ccccc21 (stereo not drawn)	i	i	i	-0.68	i	-7	.	.	.
CC1CCN(C(=O)CSc2nc3cccnc3n2C)CC1	i	i	i	-0.4	i	-10	.	.	.
O=C(COc1ccc(Cl)cc1Cl)NCCCCc1ccccc1	i	i	i	-0.0023	i	-12	i	i	24%*
Cc1cc(C(=O)CSc2ccc(F)cc2)cc(C)c1OC(=S)N(C)C	i	i	i	-0.82	i	-9	i	i	32%*
COc1ccc(N=C2SC(CC(=O)Nc3ccccc3OC)C(=O)N2Cc2ccco2)cc1 (stereo not drawn)	i	i	i	-1.8	i	-10	i	i	i
Cn1nc(-c2ccccc2F)c2cc(C(=O)Nc3ccc4c(c3)OCCO4)sc21	i	-12*	i	.	i	-13	49%*	i	i
O=C(c1cccc(C(F)(F)F)c1)C1CCCN(Cc2cccn2-c2ncccn2)C1 (stereo not drawn)	i	i	i	-0.98	i	-24	i	i	i
Cc1[nH]n(C2=NCCS2)c(=O)c1N=Nc1ccccc1	i	-12*	i	0.66	i	-16	i	i	32%*
Cc1cc(C)cc(SCc2noc(C(=O)NCC3CC3)c2C(=O)NCC2CC2)c1	.	i	i	.	i	-6	i	i	i
CC(C)Cc1nnc(NC(=O)CN2C(=O)c3ccccc3C2=O)s1	i	i	i	-0.041	i	-17	.	.	.
N#CCCN(C(=O)COC(=O)C1=NNC(=O)CC1)c1ccccc1	i	i	i	.	i	-10	.	.	.
N=c1n(CC(=O)c2ccc(Br)s2)c2ccccc2n1Cc1ccccc1	i	-10*	i	0.9	i	-21	52%*	i	30%*
COc1ccc(-c2csc(N(CCCN(C)C)C(=O)c3ccccc3C)n2)cc1	i	i	i	.	i	-6	.	.	.
Cc1ccccc1OCC(=O)NC(=S)Nc1cccc2cc(O)ccc12	i	-8.9*	i	.	i	-9	52%*	i	i
COc1ccc(-n2c(C)cc(/C=C3/SC(=S)N(C)C3=O)c2C)cc1	i	i	i	-0.52	i	-3	.	.	.

From PubChem
